Measurements published in paper PMC4339026 (Biopolymers, 2014).
Entries after “also recorded” stand apart in the source; their conditions may differ. Read-outs that look alike come from different tables or passages of the source.

Key:
[1] = biological target: T1, meprin α (Homo sapiens, UniProt Q16819); assay: Meprin α LOPAC pilot screen; type: biochemical; settings: 18 μM, hit cutoff 25% inhibition
T1 sequence (Q16819 66-653 limits assumed): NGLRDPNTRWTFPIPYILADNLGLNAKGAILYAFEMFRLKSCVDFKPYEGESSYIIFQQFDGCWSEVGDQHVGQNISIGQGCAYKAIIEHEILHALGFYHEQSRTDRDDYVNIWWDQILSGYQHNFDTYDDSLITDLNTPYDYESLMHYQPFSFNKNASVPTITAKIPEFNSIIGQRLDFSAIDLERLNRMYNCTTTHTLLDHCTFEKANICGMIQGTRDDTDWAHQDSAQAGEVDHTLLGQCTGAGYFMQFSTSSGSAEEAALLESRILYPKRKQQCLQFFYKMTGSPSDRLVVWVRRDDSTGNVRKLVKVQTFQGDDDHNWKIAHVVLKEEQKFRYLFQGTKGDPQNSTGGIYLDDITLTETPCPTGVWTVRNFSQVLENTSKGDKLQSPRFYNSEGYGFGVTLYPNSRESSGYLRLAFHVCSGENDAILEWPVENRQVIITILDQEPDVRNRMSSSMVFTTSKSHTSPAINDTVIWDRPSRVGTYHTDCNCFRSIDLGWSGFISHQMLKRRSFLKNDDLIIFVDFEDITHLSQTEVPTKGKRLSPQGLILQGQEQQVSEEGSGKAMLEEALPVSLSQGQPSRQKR
Summary of the method: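 Single-point FRET screen of 1,280 library compounds at 18 μM nominal final concentration, on four plates. Trypsin-activated recombinant human meprin α (2x solution 2.6 nM, Hepes/Brij-35 pH 7.5) was pre-incubated 30 min at RT with test compound added by pin tool. 2x (MCA)-YVADAPK-(K-ε-DNP) at 20 μM was then added for 1 h at RT. Read at ex 324/em 393 nm.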

[2] = biological target: T2, meprin β (Homo sapiens, UniProt Q16820); assay: Meprin β LOPAC pilot screen; type: biochemical; settings: 18 μM; for meprin β LOPAC pilot screen outcome: hit cutoff 25% inhibition
T2 sequence (Q16820 62-614 limits assumed): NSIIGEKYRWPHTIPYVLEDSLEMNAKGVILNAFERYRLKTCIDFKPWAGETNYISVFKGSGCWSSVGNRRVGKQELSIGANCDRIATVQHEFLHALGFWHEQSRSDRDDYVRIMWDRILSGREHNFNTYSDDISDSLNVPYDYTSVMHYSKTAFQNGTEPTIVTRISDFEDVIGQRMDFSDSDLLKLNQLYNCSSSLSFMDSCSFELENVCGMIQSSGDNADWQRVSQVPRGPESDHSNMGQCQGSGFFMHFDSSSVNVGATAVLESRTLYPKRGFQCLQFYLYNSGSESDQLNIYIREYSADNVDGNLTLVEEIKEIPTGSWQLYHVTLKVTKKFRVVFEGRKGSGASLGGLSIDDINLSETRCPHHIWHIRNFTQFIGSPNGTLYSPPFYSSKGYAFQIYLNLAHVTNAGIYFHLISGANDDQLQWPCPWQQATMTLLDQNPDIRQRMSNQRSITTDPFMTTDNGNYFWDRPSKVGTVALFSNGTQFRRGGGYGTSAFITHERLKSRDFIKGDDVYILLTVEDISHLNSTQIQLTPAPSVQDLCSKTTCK

[3] = biological target: meprin β; settings: read-out: Ki meprin β; cited from earlier work
[4] = biological target: T2, meprin β; assay: Meprin β HTS FRET assay, dose response; type: biochemical
Summary of the method: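 Trypsin-activated meprin β (trypsin removed on immobilized ovomucoid) in 50 mM Hepes, 0.01% Brij-35, pH 7.5, added as 2x (0.15 nM) solution. Pin-transferred inhibitor was preincubated 30 min at RT. 2x (20 μM) (MCA)-EDEDED-(K-ε-DNP) was then added, run 1 h at RT, and read at ex 324/em 393 nm. A 3-fold dilution series was run in quadruplicate, and % inhibition was fitted with a 4-parameter equation. DMSO final was 0.1% or 1.0%.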

[5] = biological target: ADAM17 (Homo sapiens, UniProt P78536); assay: Selectivity testing against zinc metalloproteases: ADAM17; type: biochemical; settings: read-out: IC50 ADAM17; n = 3 Mean ± SD
[6] = biological target: T3, MMP-2 (Homo sapiens, UniProt P08253); assay: Selectivity testing against zinc metalloproteases: MMP-2; type: biochemical; settings: read-out: IC50 MMP-2; n = 3 Mean ± SD
T3 sequence (P08253 110-660): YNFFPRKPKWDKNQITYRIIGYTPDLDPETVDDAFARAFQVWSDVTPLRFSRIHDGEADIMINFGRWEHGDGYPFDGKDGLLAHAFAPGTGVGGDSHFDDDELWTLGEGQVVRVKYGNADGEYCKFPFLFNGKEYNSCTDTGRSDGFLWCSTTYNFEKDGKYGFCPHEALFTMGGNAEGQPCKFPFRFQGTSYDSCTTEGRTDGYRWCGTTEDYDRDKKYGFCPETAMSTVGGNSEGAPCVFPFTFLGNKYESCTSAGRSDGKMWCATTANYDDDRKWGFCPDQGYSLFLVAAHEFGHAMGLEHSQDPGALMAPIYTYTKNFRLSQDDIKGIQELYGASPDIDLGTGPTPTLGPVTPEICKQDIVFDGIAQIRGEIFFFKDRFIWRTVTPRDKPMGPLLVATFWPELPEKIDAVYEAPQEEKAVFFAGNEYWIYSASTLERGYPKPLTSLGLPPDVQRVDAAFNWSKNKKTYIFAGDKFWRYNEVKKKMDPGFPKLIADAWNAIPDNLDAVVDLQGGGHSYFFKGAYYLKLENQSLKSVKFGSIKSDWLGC

[7] = biological target: MMP-9 (Homo sapiens, UniProt P14780); assay: Selectivity testing against zinc metalloproteases: MMP-9; type: biochemical; settings: read-out: IC50 MMP-9; n = 3 Mean ± SD
[8] = biological target: MMP-14 (Homo sapiens, UniProt P50281); assay: Selectivity testing against zinc metalloproteases: MMP-14; type: biochemical; settings: read-out: IC50 MMP-14; n = 3 Mean ± SD
[9] = biological target: T2, meprin β; assay: Meprin β inhibition kinetics / enzyme kinetics; type: biochemical
Summary of the method: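 Trypsin-activated meprin β at 1 nM was run with (MCA)-EDEDED-(K-ε-DNP) 0.5–25 μM plus varying inhibitor concentrations in 50 mM Hepes, 0.01% Brij-35, pH 7.5, at 25 °C. Fluorescence was read at ex 324/em 393 nm. Rates came from the linear portion of the progress curves. Ki and Ki′ came from nonlinear regression with a mixed-inhibition model. Mechanism came from the alpha parameter and was checked with Lineweaver-Burk plots.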

[10] = biological target: MMP-8 (Homo sapiens, UniProt P22894); assay: Selectivity testing against zinc metalloproteases: MMP-8; type: biochemical; settings: read-out: IC50 MMP-8; n = 3 Mean ± SD
[11] = biological target: MMP-13 (Homo sapiens, UniProt P45452); assay: Selectivity testing against zinc metalloproteases: MMP-13; type: biochemical; settings: read-out: IC50 MMP-13; n = 3 Mean ± SD
[12] = biological target: T4, ADAM10 (Homo sapiens, UniProt O14672); assay: Selectivity testing against zinc metalloproteases: ADAM10; type: biochemical; settings: read-out: IC50 ADAM10; n = 3 Mean ± SD
T4 sequence (O14672 214-748): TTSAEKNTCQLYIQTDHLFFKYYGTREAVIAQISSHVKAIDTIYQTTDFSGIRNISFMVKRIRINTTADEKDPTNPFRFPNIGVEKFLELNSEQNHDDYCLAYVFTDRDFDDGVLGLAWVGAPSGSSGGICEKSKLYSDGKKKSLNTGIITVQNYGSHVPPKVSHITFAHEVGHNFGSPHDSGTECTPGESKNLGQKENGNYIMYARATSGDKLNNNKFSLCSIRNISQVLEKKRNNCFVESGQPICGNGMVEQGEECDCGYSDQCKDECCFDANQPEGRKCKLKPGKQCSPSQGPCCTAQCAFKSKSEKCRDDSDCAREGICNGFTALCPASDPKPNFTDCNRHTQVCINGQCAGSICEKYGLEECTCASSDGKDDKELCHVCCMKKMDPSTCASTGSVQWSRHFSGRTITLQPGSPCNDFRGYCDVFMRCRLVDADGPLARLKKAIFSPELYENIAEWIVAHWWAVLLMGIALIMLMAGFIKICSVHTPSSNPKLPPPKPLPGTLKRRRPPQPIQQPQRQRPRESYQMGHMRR

[13] = biological target: T1, meprin α; assay: Meprin α HTS FRET assay, dose response; type: biochemical
Summary of the method: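 Recombinant human Strep-tagged meprin α was expressed in baculovirus-infected BTI-TN-5B1-4 cells, trypsin-activated, then freed of trypsin. It was used as a 2x solution at 2.6 nM in 50 mM Hepes, 0.01% Brij-35, pH 7.5. Test compound was pre-incubated 30 min at RT, then 2x (MCA)-YVADAPK-(K-ε-DNP) at 20 μM was added for 1 h at RT. Read at ex 324/em 393 nm. 3-fold dilutions in quadruplicate; 4-parameter fit; 0.1% or 1.0% DMSO.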

[14] = test system: meprin α; settings: cited from earlier work

Chain of MMP-9 (P14780 94-707, species assumed): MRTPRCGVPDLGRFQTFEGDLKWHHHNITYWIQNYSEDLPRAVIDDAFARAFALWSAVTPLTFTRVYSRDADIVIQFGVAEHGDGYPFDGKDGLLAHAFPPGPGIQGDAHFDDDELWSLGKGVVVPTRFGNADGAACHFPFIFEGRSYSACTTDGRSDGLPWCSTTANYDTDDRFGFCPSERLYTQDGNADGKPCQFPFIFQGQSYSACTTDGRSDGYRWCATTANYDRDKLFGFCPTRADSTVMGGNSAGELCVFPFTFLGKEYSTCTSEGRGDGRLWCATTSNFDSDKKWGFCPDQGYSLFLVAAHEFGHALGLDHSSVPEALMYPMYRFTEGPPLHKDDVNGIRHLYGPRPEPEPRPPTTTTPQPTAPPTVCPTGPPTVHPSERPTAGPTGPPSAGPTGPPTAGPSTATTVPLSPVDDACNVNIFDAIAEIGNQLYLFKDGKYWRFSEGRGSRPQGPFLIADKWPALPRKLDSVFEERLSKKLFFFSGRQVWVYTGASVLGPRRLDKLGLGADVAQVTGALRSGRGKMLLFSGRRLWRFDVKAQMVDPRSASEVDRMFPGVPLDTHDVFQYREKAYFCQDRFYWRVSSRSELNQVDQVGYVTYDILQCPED
Chain of MMP-8 (P22894 101-467, species assumed): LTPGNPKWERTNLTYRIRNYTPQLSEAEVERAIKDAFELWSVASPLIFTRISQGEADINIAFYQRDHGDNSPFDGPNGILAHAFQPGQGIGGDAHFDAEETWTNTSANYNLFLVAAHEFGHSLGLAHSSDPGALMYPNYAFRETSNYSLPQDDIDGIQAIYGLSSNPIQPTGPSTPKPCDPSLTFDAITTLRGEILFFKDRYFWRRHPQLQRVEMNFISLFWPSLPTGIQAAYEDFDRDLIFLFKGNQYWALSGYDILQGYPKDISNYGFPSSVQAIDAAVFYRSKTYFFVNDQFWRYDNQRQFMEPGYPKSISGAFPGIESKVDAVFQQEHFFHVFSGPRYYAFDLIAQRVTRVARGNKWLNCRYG
Chain of ADAM17 (P78536 215-824, species assumed): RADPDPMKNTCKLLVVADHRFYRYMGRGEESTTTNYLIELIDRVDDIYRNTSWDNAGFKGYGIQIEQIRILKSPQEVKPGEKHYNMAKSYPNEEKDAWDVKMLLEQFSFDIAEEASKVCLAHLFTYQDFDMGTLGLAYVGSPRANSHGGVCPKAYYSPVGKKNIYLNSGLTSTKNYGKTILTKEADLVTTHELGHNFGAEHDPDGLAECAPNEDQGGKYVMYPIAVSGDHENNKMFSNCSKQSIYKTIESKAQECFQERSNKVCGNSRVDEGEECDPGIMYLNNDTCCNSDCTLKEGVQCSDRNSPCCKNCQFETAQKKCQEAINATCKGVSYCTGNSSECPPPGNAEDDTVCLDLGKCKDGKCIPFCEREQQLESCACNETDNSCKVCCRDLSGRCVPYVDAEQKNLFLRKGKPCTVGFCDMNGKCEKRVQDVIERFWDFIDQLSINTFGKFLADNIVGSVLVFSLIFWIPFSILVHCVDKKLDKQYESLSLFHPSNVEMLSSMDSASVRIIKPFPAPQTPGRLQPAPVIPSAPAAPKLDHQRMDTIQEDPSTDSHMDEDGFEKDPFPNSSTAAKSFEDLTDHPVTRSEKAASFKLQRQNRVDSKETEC

O=C(O)[C@@H]1C[C@H](C(=O)O)N1 [cis-Azetidine-2,4-dicarboxylic acid]
meprin α LOPAC pilot screen outcome [1]: selective hits

c1ccc(-c2ccccn2)nc1 [2,2′-bipyridyl]
meprin α LOPAC pilot screen outcome [1]: inactive | meprin β LOPAC pilot screen outcome [2]: inactive

CNC(=O)[C@H](Cc1ccccc1)NC(=O)[C@H](CC(C)C)[C@H](CSc1cccs1)C(=O)NO [batimastat]
Ki [3]: 18 ± 2.2 µM

O.c1cnc2c(c1)ccc1cccnc12 [1,10-phenanthroline monohydrate]
meprin α LOPAC pilot screen outcome [1]: inactive | meprin β LOPAC pilot screen outcome [2]: inactive

Cc1nc(N=Nc2cc(S(=O)(=O)[O-])c3cc([N+](=O)[O-])cc(S(=O)(=O)[O-])c3c2)c(COP(=O)([O-])[O-])c(C=O)c1O.[Na+].[Na+].[Na+].[Na+] [PPNDS, Pyridoxal-5′-phosphate-6-(2′-naphthylazo-6′-nitro-4′,8′-disulfonate) tetrasodium]
potency differential meprin β versus meprin α ([4]; ratio of IC50 values): ~1000 fold | selectivity ratio meprin β versus MMP-8 ([4]; ratio of IC50 values): approximately 12 fold | IC50 ([4]; read-out: IC50 Meprin β, selectivity testing, n = 3 Mean ± SD): 0.08 ± 0.005 µM | IC50 [5]: 91 ± 7.1 µM | IC50 [6]: 31 ± 2 µM | IC50 [7]: 40 ± 2.5 µM | IC50 [8]: 73 ± 7 µM | Ki lower than IC50, fold ([9]; meprin β Ki versus HTS IC50): 10 fold | α = Ki/Ki′ ([9]; mixed-model inhibition, non-linear regression): 36 ± 27 | mechanism of inhibition of meprin β ([9]; non-linear regression and Lineweaver-Burke plots): pure competitive inhibition modality; also recorded: pure competitive inhibition mechanism | Ki ([9]; read-out: Ki meprin β, substrate (MCA)-EDEDED-(K-ε-DNP), mixed inhibition model): 0.008 ± 0.0024 µM | IC50 [10]: 1 ± 0.1 µM | IC50 [11]: 69 ± 4.3 µM | meprin β LOPAC pilot screen outcome [2]: selective hits | IC50 [12]: 19 ± 1.1 µM | IC50 ([13]; read-out: IC50 Meprin α, selectivity testing, n = 3 Mean ± SD): 67 ± 4.5 µM

N.N.O=C([O-])C1(C(=O)[O-])CCC1.[Pt+2] [Carboplatin, carboplatin]
% inhibition meprin β in pilot screen [2]: negative inhibition values | meprin β LOPAC pilot screen outcome [2]: selective hits

CCCCC[C@H](CC(=O)NO)C(=O)N[C@H](C(=O)N1CCC[C@H]1CO)C(C)C [actinonin]
IC50 ([4]; IC50 meprin β, 0.1% DMSO): 5.2 ± 0.1 µM | IC50 ([4]; IC50 meprin β, 1.0% DMSO): 4.5 ± 0.1 µM | Ki [3]: 2 µM | fold more potent inhibition of meprin α than meprin β ([14]; ratio of Ki values): 100 fold | Ki ([14]; read-out: Ki meprin α): 0.02 µM | meprin α LOPAC pilot screen outcome [1]: meprin α selective | meprin α LOPAC pilot screen outcome ([1]; listed as Actinonin): selective hits | IC50 ([13]; IC50 meprin α, 0.1% DMSO): 0.0015 ± 7e-05 µM | IC50 ([13]; IC50 meprin α, 1.0% DMSO): 0.0025 ± 0.0001 µM

CNC(=O)[C@H](Cc1c[nH]c2ccccc12)NC(=O)[C@@H](CC(=O)NO)CC(C)C [galardin]
Ki [3]: 8.9 ± 0.71 µM

O=P(O)(O)C(Cl)(Cl)P(=O)(O)O [clodronic acid]
meprin α LOPAC pilot screen outcome [1]: inactive | meprin β LOPAC pilot screen outcome [2]: inactive

CCN(CC)CCNC(=O)c1ccc(NC(C)=O)cc1.Cl [N-Acetylprocainamide hydrochloride]
meprin α LOPAC pilot screen outcome [1]: selective hits

CC(C)C[C@H](NC(=O)[C@H](O)[C@H](N)Cc1ccccc1)C(=O)O.Cl [epibestatin HCl]
meprin α LOPAC pilot screen outcome [1]: inactive | meprin β LOPAC pilot screen outcome [2]: inactive

CC(=O)c1ccc(S(=O)(=O)NC(=O)NC2CCCCC2)cc1 [Acetohexamide]
meprin α LOPAC pilot screen outcome [1]: selective hits
